# In ChEMBL document CHEMBL1250464, “The marine sponge metabolite mycothiazole: a novel prototype mitochondrial complex I inhibitor” (Bioorg Med Chem, 2010):
# Active and inactive are the calls of the source. No cut-off for these calls is given here.
# Tests used:
# MDA-MB-231 = assay: Cytotoxicity against human MDA-MB-231 cells assessed as inhibition of cell proliferation after 48 hrs by SRB assay; format: functional, cell-based
# T47D [1] = assay: Cytotoxicity against human T47D cells assessed as inhibition of cell proliferation after 48 hrs by SRB assay relative to control; format: functional; design: scale not given: the % may be the effect or the level left
# T47D [2] = assay: Reduction of hypoxia-induced VEGF mRNA expression in human T47D cells treated after 16 hrs of hypoxia by RT-PCR analysis; format: functional, cell-based
# Outline: (§1)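 T47D cells held at 1% O2 for 16 h with or without compound. Total RNA measured by real-time RT-PCR, normalized to 18S rRNA, and expressed relative to the normoxic control. Mean of two independent experiments.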
# T47D [3] = assay: Inhibition of hypoxia-induced HIF-1 activation in human T47D cells at 0.1 to 1000 nM by luciferase reporter gene assay; format: cell-based
# Outline: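 T47D cells (DMEM/F12, 10% FBS) carrying the pHRE3-TK-Luc HIF-1 luciferase reporter were exposed to hypoxia (1% O₂) for 16 h with compound at 0.1, 0.3, 1, 3, 10, 30, 100 and 1000 nM. Cycloheximide at 100 μM served as positive control. Data are from one representative triplicate experiment, mean ± SD.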
# T47D [4] = assay: Reduction of hypoxia-induced GLUT1 mRNA expression in human T47D cells treated after 16 hrs of hypoxia by RT-PCR analysis; format: functional, cell-based; outline: as §1
# T47D [5] = assay: Reduction of hypoxia-induced VEGF mRNA expression in human T47D cells at 0.1 uM treated after 16 hrs of hypoxia by RT-PCR analysis; format: functional, cell-based
# Outline: (§2)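 T47D cells were held at 1% O₂ for 16 h with or without compound. Total RNA was isolated and target mRNA was quantified by real-time RT-PCR, normalized to 18S rRNA, and expressed relative to the normoxic control. Values are averages of two independent experiments.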
# T47D [6] = assay: Reduction of hypoxia-induced GLUT1 mRNA expression in human T47D cells at 0.1 uM treated after 16 hrs of hypoxia by RT-PCR analysis; format: functional, cell-based; outline: as §2
# T47D [7] = assay: Inhibition of electron transport protein complex 1-mediated cellular respiration in digitonin-permeabilized human T47D cells at 30 nM presence of succinate; format: cell-based
# T47D [8] = assay: Inhibition of electron transport protein complex 3-mediated cellular respiration in digitonin-permeabilized human T47D cells at 10 to 30 nM presence of succinate; format: cell-based
# Outline: (§3)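 Clark-type oxygen electrode used to follow O2 consumption in T47D cells permeabilized with 10 μM digitonin. Substrates and inhibitors added one after another at set times. For complex I, respiration was started with malate/pyruvate, compound (10 nM) was added, then succinate was added to feed complex II.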
# T47D [9] = assay: Inhibition of hypoxia-induced HIF-1alpha protein accumulation in human T47D cell nucleus at 10 to 100 nM treated after 4 hrs of hypoxia by Western blotting; format: functional, cell-based
# Outline: (§4)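 Nuclear extracts prepared from T47D cells held at 1% O2 for 4 h with or without compound. HIF-1α and HIF-1β protein levels determined by western blot.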
# T47D [10] = assay: Inhibition of electron transport protein complex 4-mediated cellular respiration in digitonin-permeabilized human T47D cells at 10 to 30 nM presence of succinate; format: cell-based
# T47D [11] = assay: Inhibition of tumor angiogenesis in human T47D cells in normoxic conditioned medium at 10 nM by HUVEC-based tube formation assay; format: functional, cell-based
# Outline: (§5)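 Conditioned media collected from T47D cells treated for 16 h, normoxic or hypoxic (1% O2), with or without compound (10 nM). Media applied to HUVECs for tube formation. Relative tube length and branching points counted in three random fields, mean with SD. One-way ANOVA with Bonferroni post hoc test.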
# T47D [12] = assay: Inhibition of hypoxia-induced HIF-1beta protein accumulation in human T47D cell nucleus at 10 to 100 nM treated after 4 hrs of hypoxia by Western blotting; format: functional, cell-based; outline: as §4
# T47D [13] = assay: Inhibition of 1,10-phenanthroline-induced HIF-1 activation in human T47D cells at up to 10 uM by luciferase reporter gene assay; format: cell-based
# Outline: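 T47D cells carrying the pHRE3-TK-Luc HIF-1 luciferase reporter. HIF-1 induced chemically with 10 μM 1,10-phenanthroline. Compound tested at concentrations up to 10 μM.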
# T47D [14] = assay: Inhibition of oxygen consumption in human T47D cells; format: functional, cell-based
# Outline: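 Oxygen consumption measured with a Clark-type electrode in non-permeabilized T47D cells. Rotenone served as the complex I reference. Data given as % inhibition versus untreated control, averaged over three independent experiments with SD.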
# T47D [15] = assay: Inhibition of tumor angiogenesis in human T47D cells in conditioned medium at 10 nM treated after 16 hrs of hypoxia by HUVEC-based tube formation assay; format: functional, cell-based; outline: as §5
# T47D [16] = assay: Inhibition of electron transport protein complex 2-mediated cellular respiration in digitonin-permeabilized human T47D cells at 10 to 30 nM presence of succinate; format: cell-based; outline: as §3
# T47D [17] = assay: Reduction of hypoxia-induced secreted VEGF protein level in human T47D cells after 16 hrs by ELISA; format: functional, cell-based
# Outline: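 T47D cells exposed to 1% O2 or 10 μM 1,10-phenanthroline for 16 h with or without compound. Secreted VEGF in conditioned medium measured by ELISA and normalized to cellular protein (micro BCA). Mean with SD, N = 3. One-way ANOVA with Bonferroni post hoc test.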
# [18] = Neurotoxicity in Wistar rat cerebellar granule neurons assessed as apoptotic cells at 0.01 uM after 24 hrs using propidium iodide and Hoescht 33342 staining; format: toxicity, cell-based; settings: neuron
# Outline: (§6)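 Primary cerebellar granule neurons from 6-7-day-old Wistar rat pups, cultured 6-10 days at 37 °C. Cells exposed to compound for 24 h, then stained 20 min with Hoechst 33342 (5 μg/mL) and propidium iodide (1 μg/mL) in pH 7.3 buffer. At least 100 cells scored per treatment. Scoring: PI+ = late apoptotic/necrotic; PI− with condensed or fragmented nuclei = apoptotic; PI− with swollen, fragmented nuclei = early necrotic.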
# [19] = Neurotoxicity in Wistar rat cerebellar granule neurons assessed as cell death at 10 nM after 24 hrs using propidium iodide and Hoescht 33342 staining; format: toxicity, cell-based; settings: neuron, 0.01 µM; outline: as §6
# T47D [20] = assay: Inhibition of electron transport protein complex 1-mediated cellular respiration in digitonin-permeabilized human T47D cells at 10 nM presence of succinate; format: cell-based; outline: as §3
# [21] = Neurotoxicity in Wistar rat cerebellar granule neurons assessed as attached dead cells at 0.1 uM after 24 hrs using propidium iodide and Hoescht 33342 staining; format: toxicity, cell-based; settings: neuron; outline: as §6
smiles,measurement,setting,value
C=CC/C=C\Cc1csc(C(C)(C)[C@@H](C/C=C\C(=C)CCNC(=O)OC)OC(C)=O)n1,Activity,MDA-MB-231,Active
same,Activity,T47D [1],55%
same,inhibition,T47D [2],Dose-dependent effect
same,inhibition,T47D [3],Active
same,inhibition,T47D [4],Dose-dependent effect
C=CC/C=C\Cc1csc(C(C)(C)[C@H](O)C/C=C/C(O)(CO)CCNC(=O)OC)n1 (stereo not given in full),Activity,MDA-MB-231,Active
same,inhibition,T47D [5],inactive
same,inhibition,T47D [6],inactive
same,inhibition,T47D [7],Active
same,inhibition,T47D [3],inactive
C=CC/C=C\Cc1csc(C(C)(C)[C@H](O)C/C=C\C(=C)CCNC(=O)OC)n1 [MYCOTHIAZOLE],Activity,MDA-MB-231,Active
same,inhibition,T47D [8],inactive
same,inhibition,T47D [9],Active
same,inhibition,T47D [10],inactive
same,Activity,T47D [1],55%
same,inhibition,T47D [11],inactive
same,inhibition,T47D [12],inactive
same,inhibition,T47D [13],inactive
same,inhibition,T47D [14],Dose-dependent effect
same,inhibition,T47D [15],Active
same,inhibition,T47D [16],inactive
same,Activity,T47D [17],Active
same,Activity,[18],85%
same,Activity,[19],Toxic
same,inhibition,T47D [2],Dose-dependent effect
same,inhibition,T47D [3],Active
same,inhibition,T47D [20],Active
same,inhibition,T47D [4],Dose-dependent effect
C=C(C)[C@H]1Cc2c(ccc3c2O[C@@H]2COc4cc(OC)c(OC)cc4[C@@H]2C3=O)O1 [ROTENONE],Activity,[19],Toxic
same,Activity,[21],60%
